Experimental data as given in ChEMBL document CHEMBL3286247, “Expansion of Antibacterial Spectrum of Muraymycins toward Pseudomonas aeruginosa” (ACS Med Chem Lett, 2014).
≈ marks a conversion by molar mass, not a printed value.

Experiments:
[1] = test system: Pseudomonas aeruginosa; assay: Antibacterial activity against clinical isolate Pseudomonas aeruginosa SR27156 assessed as growth inhibition after 20 hrs by microdilution method; assay type: functional; settings: SR27156, 20 h
Method in brief: (§1)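 Broth microdilution per CLSI in cation-adjusted Mueller-Hinton broth, using serial 2-fold compound dilutions. Each strain was inoculated at 5 × 10⁴ CFU per well in 0.1 mL. Plates were incubated at 35 °C for 20 h, and the MIC was then scored.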

[2] = test system: Pseudomonas aeruginosa; assay: Antibacterial activity against Pseudomonas aeruginosa PAO1 assessed as growth inhibition after 20 hrs by microdilution method; assay type: functional; settings: PAO1, 20 h; method in brief: as §1
[3] = Inhibition of Staphylococcus aureus MraY by fluorescence assay
Method in brief: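 Purified S. aureus MraY was given UDP-MurNAc-dansylpentapeptide as substrate. Formation of dansylated lipid I was followed by fluorescence enhancement (excitation 355 nm, emission 535 nm).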

[4] = test system: Pseudomonas aeruginosa; assay: Antibacterial activity against Pseudomonas aeruginosa ATCC 27853 assessed as growth inhibition after 20 hrs by microdilution method; assay type: functional; settings: ATCC 27853, 20 h; method in brief: as §1
[5] = test system: Pseudomonas aeruginosa; assay: Antibacterial activity against Pseudomonas aeruginosa YY165 deltamexB mutant assessed as growth inhibition after 20 hrs by microdilution method; assay type: functional; settings: YY165, 20 h
Method in brief: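 Broth microdilution per CLSI in cation-adjusted Mueller–Hinton broth; serial 2-fold compound dilutions inoculated with 5 × 10⁴ CFU per well (0.1 mL), incubated 35 °C for 20 h, then MIC scored. Strain YY165 is a MexB deletion mutant lacking the inner-membrane transporter of the MexAB-OprM efflux system.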

[6] = test system: Pseudomonas aeruginosa; assay: Antibacterial activity against Pseudomonas aeruginosa ATCC 25619 assessed as growth inhibition after 20 hrs by microdilution method; assay type: functional; settings: ATCC 25619, 20 h; method in brief: as §1

Row | SMILES | MIC [1] | MIC [2] | IC50 [3] | MIC [4] | MIC [5] | MIC [6]
1 | CCCCCCCCCCCCCCC[C@H](NC(=O)c1ccccn1)C(=O)NCCCN[C@H](C(=O)O)[C@H](O[C@@H]1O[C@H](CN)[C@@H](O)[C@H]1O)[C@H]1O[C@@H](n2ccc(=O)[nH]c2=O)[C@H](O)[C@@H]1O | > 64 µg/mL | > 64 µg/mL | 6.4 nM | > 64 µg/mL | > 64 µg/mL | 64 µg/mL (≈ 72.9 µM)
2 | CCCCCCCCCCCCCCC[C@H](NC(=O)c1cccnc1)C(=O)NCCCN[C@H](C(=O)O)[C@H](O[C@@H]1O[C@H](CN)[C@@H](O)[C@H]1O)[C@H]1O[C@@H](n2ccc(=O)[nH]c2=O)[C@H](O)[C@@H]1O | > 64 µg/mL | > 64 µg/mL | 9.6 nM | > 64 µg/mL | > 64 µg/mL | 64 µg/mL (≈ 72.9 µM)
3 | CCCCCCCCCCCCCCC[C@H](NC(=O)c1ccncc1)C(=O)NCCCN[C@H](C(=O)O)[C@H](O[C@@H]1O[C@H](CN)[C@@H](O)[C@H]1O)[C@H]1O[C@@H](n2ccc(=O)[nH]c2=O)[C@H](O)[C@@H]1O | > 64 µg/mL | > 64 µg/mL | 8.1 nM | > 64 µg/mL | > 64 µg/mL | 64 µg/mL (≈ 72.9 µM)
4 | CCCCCCCCCCCCCCC[C@H](NC(=O)c1ccnnc1)C(=O)NCCCN[C@H](C(=O)O)[C@H](O[C@@H]1O[C@H](CN)[C@@H](O)[C@H]1O)[C@H]1O[C@@H](n2ccc(=O)[nH]c2=O)[C@H](O)[C@@H]1O | > 64 µg/mL | > 64 µg/mL | 13.5 nM | > 64 µg/mL | 64 µg/mL (≈ 72.8 µM) | 64 µg/mL (≈ 72.8 µM)
5 | CCCCCCCCCCCCCCC[C@H](NC(=O)c1cnccn1)C(=O)NCCCN[C@H](C(=O)O)[C@H](O[C@@H]1O[C@H](CN)[C@@H](O)[C@H]1O)[C@H]1O[C@@H](n2ccc(=O)[nH]c2=O)[C@H](O)[C@@H]1O | > 64 µg/mL | > 64 µg/mL | 33.1 nM | > 64 µg/mL | > 64 µg/mL | 64 µg/mL (≈ 72.8 µM)
6 | CCCCCCCCCCCCCCC[C@H](NC(=O)c1ccc2ccccc2n1)C(=O)NCCCN[C@H](C(=O)O)[C@H](O[C@@H]1O[C@H](CN)[C@@H](O)[C@H]1O)[C@H]1O[C@@H](n2ccc(=O)[nH]c2=O)[C@H](O)[C@@H]1O | > 64 µg/mL | > 64 µg/mL | 105 nM | > 64 µg/mL | > 64 µg/mL | > 64 µg/mL
7 | N=C(N)NCCCCCC(=O)NCCCCCC(=O)NCCCN[C@H](C(=O)O)[C@H](O[C@@H]1O[C@H](CN)[C@@H](O)[C@H]1O)[C@H]1O[C@@H](n2ccc(=O)[nH]c2=O)[C@H](O)[C@@H]1O | > 64 µg/mL | > 64 µg/mL | 1490 nM | > 64 µg/mL | > 64 µg/mL | > 64 µg/mL
8 | CCCCCCCCC(=O)NCCCCCC(=O)NCCCN[C@H](C(=O)O)[C@H](O[C@@H]1O[C@H](CN)[C@@H](O)[C@H]1O)[C@H]1O[C@@H](n2ccc(=O)[nH]c2=O)[C@H](O)[C@@H]1O | > 64 µg/mL | > 64 µg/mL | 97.3 nM | > 64 µg/mL | > 64 µg/mL | > 64 µg/mL
9 | CC(C)CCCC(=O)N[C@@H](CCCNC(=N)N)C(=O)NCCCN[C@H](C(=O)O)[C@H](O[C@@H]1O[C@H](CN)[C@@H](O)[C@H]1O)[C@H]1O[C@@H](n2ccc(=O)[nH]c2=O)[C@H](O)[C@@H]1O | > 64 µg/mL | > 64 µg/mL | 225 nM | > 64 µg/mL | > 64 µg/mL | > 64 µg/mL
10 | CCCCCCCCCCC(=O)N[C@@H](CCCNC(=N)N)C(=O)NCCCN[C@H](C(=O)O)[C@H](O[C@@H]1O[C@H](CN)[C@@H](O)[C@H]1O)[C@H]1O[C@@H](n2ccc(=O)[nH]c2=O)[C@H](O)[C@@H]1O | > 64 µg/mL | > 64 µg/mL | 9.8 nM | > 64 µg/mL | > 64 µg/mL | 32 µg/mL (≈ 38.6 µM)
11 | CCCCCCCCCCCCCC(=O)N[C@@H](CCCNC(=N)N)C(=O)NCCCN[C@H](C(=O)O)[C@H](O[C@@H]1O[C@H](CN)[C@@H](O)[C@H]1O)[C@H]1O[C@@H](n2ccc(=O)[nH]c2=O)[C@H](O)[C@@H]1O | 16 µg/mL (≈ 18.3 µM) | 32 µg/mL (≈ 36.7 µM) | 2.1 nM | 32 µg/mL (≈ 36.7 µM) | 16 µg/mL (≈ 18.3 µM) | 16 µg/mL (≈ 18.3 µM)
12 | C[C@@H](O)[C@H]1C(=O)N2C(C(=O)O)=C(S[C@@H]3CN[C@H](CNS(N)(=O)=O)C3)[C@H](C)[C@H]12 [DORIPENEM] | 0.031 µg/mL (≈ 0.0737 µM) | 0.5 µg/mL (≈ 1.19 µM) | – | 0.5 µg/mL (≈ 1.19 µM) | 0.25 µg/mL (≈ 0.595 µM) | 0.063 µg/mL (≈ 0.15 µM)
